According to ChEMBL document CHEMBL1149086, “Antimalarial and antitumor evaluation of novel C-10 non-acetal dimers of 10beta-(2-hydroxyethyl)deoxoartemisinin” (J Med Chem, 2004):
pIC50: −log10 of the molar value.

Key:
LOX IMVI = test: Concentration required to achieve total growth inhibition against melanoma LOX IMVI cell line; type: functional; conditions: Homo sapiens
MCF7 [1] = test: Concentration required to achieve total growth inhibition against breast MCF-7 cancer cell line; type: functional; conditions: Homo sapiens
MCF7 [2] = test: Concentration of the drug required to achieve 50% cytotoxicity against breast MCF-7 cancer cell line; type: cell-based; conditions: human
Malme-3M [3] = test: inhibition against melanoma MALME-3M cell line; type: functional; conditions: Homo sapiens
Malme-3M [4] = test: Concentration of the drug required to achieve 50% cytotoxicity against melanoma MALME-3M cell line; type: cell-based; conditions: human
MOLT-4 [5] = test: Concentration required to achieve total growth inhibition against leukemia MOLT-4 cell line; type: functional; conditions: Homo sapiens
Malme-3M [6] = test: Concentration required to achieve total growth inhibition against melanoma MALME-3M cell line; type: functional; conditions: Homo sapiens
MOLT-4 [7] = test: Concentration of the drug required to achieve 50% cytotoxicity against leukemia MOLT-4 cell line; type: functional; conditions: Homo sapiens, read-out: LC50 (the source's name)
NCI/ADR-RES [8] = test: inhibition against breast NCI/ ADR-RES cancer cell line; type: functional; conditions: Homo sapiens
NCI/ADR-RES [9] = test: Concentration of the drug required to achieve 50% cytotoxicity against breast NCI/ ADR-RES cancer cell line; type: cell-based; conditions: human
NCI/ADR-RES [10] = test: Concentration required to achieve total growth inhibition against breast NCI/ ADR-RES cancer cell line; type: functional; conditions: Homo sapiens
PC-3 [11] = test: Concentration of the drug required to achieve 50% cytotoxicity against prostate PC-3 cell line; type: cell-based; conditions: human
PC-3 [12] = test: inhibition against prostate PC-3 cell line; type: functional; conditions: Homo sapiens
Plasmodium falciparum = test: In vitro antimalarial activity against Plasmodium falciparum HB3 by [3H]hypoxanthine uptake; type: functional, organism-based
PC-3 [13] = test: Concentration required to achieve total growth inhibition against prostate PC-3 cell line; type: functional; conditions: Homo sapiens
RPMI-8226 [14] = test: Concentration of the drug required to achieve 50% cytotoxicity against leukemia RPMI-8226 cell line; type: functional; conditions: Homo sapiens, read-out: LC50 (the source's name)
RPMI-8226 [15] = test: Concentration required to achieve total growth inhibition against leukemia RPMI-8226 cell line; type: functional; conditions: Homo sapiens
SW-620 [16] = test: inhibition against colon SW-620 cancer cell line; type: functional; conditions: Homo sapiens
SW-620 [17] = test: Concentration of the drug required to achieve 50% cytotoxicity against colon SW-620 cancer cell line; type: cell-based; conditions: human
SR [18] = test: inhibition against leukemia SR cell line; type: functional; conditions: Homo sapiens
SR [19] = test: Concentration of the drug required to achieve 50% cytotoxicity against leukemia SR cell line; type: functional; conditions: Homo sapiens, read-out: LC50 (the source's name)
SR [20] = test: Concentration required to achieve total growth inhibition against leukemia SR cell line; type: functional; conditions: Homo sapiens
SW-620 [21] = test: Concentration required to achieve total growth inhibition against colon SW-620 cancer cell line; type: functional; conditions: Homo sapiens
SK-MEL-5 [22] = test: inhibition against melanoma SK-MEL-5 cell line; type: functional; conditions: Homo sapiens
SK-MEL-5 [23] = test: Concentration required to achieve total growth inhibition against melanoma SK-MEL-5 cell line; type: functional; conditions: Homo sapiens
[24] = Concentration of the drug required to achieve 50% cytotoxicity against leukemia CCRF-CEM cell line; type: functional; conditions: Homo sapiens, read-out: LC50 (the source's name)
T47D [25] = test: inhibition against breast T-47D cancer cell line; type: functional; conditions: Homo sapiens
T47D [26] = test: Concentration of the drug required to achieve 50% cytotoxicity against breast T-47D cancer cell line; type: cell-based; conditions: human
T47D [27] = test: Concentration required to achieve total growth inhibition against breast T-47D cancer cell line; type: functional; conditions: Homo sapiens
UACC-62 [28] = test: inhibition against melanoma UACC-62 cell line; type: functional; conditions: Homo sapiens
UACC-62 [29] = test: Concentration of the drug required to achieve 50% cytotoxicity against melanoma UACC-62 cell line; type: cell-based; conditions: human
UACC-62 [30] = test: Concentration required to achieve total growth inhibition against melanoma UACC-62 cell line; type: functional; conditions: Homo sapiens
HL-60 = test: Inhibitory concentration against HL60 cells; type: functional, cell-based; conditions: Homo sapiens
Method in brief: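 HL60 (2.5 × 10⁴/well) or Jurkat (1 × 10⁵/well) in RPMI-1640 with 10% FBS and 1% L-glutamine, 5% CO2, 37 °C. Exposed to 10⁻¹⁰–10⁻⁴ M for 72 h, final DMSO below 0.5% v/v. [3H]-thymidine (0.5 μCi) added for the final 24 h. Incorporation counted by β-scintillation.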

SK-MEL-5 [31] = test: Concentration of the drug required to achieve 50% cytotoxicity against melanoma SK-MEL-5 cell line; type: cell-based; conditions: human
RPMI-8226 [32] = test: inhibition against leukemia RPMI-8226 cell line; type: functional; conditions: Homo sapiens
K562 = test: inhibition against leukemia K-562 cell line; type: functional; conditions: Homo sapiens
MCF7 [33] = test: inhibition against breast MCF-7 cancer cell line; type: functional; conditions: Homo sapiens

C[C@H]1[C@@H](CCOP(=O)(OCC[C@H]2O[C@@H]3OC4(C)CC[C@H]5[C@H](C)CC[C@@H]([C@H]2C)[C@@]35OO4)Oc2ccccc2)O[C@@H]2OC3(C)CC[C@H]4[C@H](C)CC[C@@H]1[C@@]24OO3 (single isomer, unassigned)
TGI (LOX IMVI): 15.6 µM | TGI (MCF7 [1]): > 100 µM | LC50 (MCF7 [2]): > 100 µM | GI50 (Malme-3M [3]): 0.194 µM | LC50 (Malme-3M [4]): > 100 µM | TGI (MOLT-4 [5]): 11.9 µM | TGI (Malme-3M [6]): 30.8 µM | CC50 (MOLT-4 [7]): > 100 µM | GI50 (NCI/ADR-RES [8]): 0.5 µM | LC50 (NCI/ADR-RES [9]): > 100 µM | TGI (NCI/ADR-RES [10]): 45.2 µM | LC50 (PC-3 [11]): > 100 µM | GI50 (PC-3 [12]): < 0.01 µM | pIC50 (Plasmodium falciparum): 9.74 | TGI (PC-3 [13]): 65.5 µM | CC50 (RPMI-8226 [14]): > 100 µM | TGI (RPMI-8226 [15]): 0.01 µM | GI50 (SW-620 [16]): < 0.01 µM | LC50 (SW-620 [17]): > 100 µM | GI50 (SR [18]): < 0.01 µM | CC50 (SR [19]): > 100 µM | TGI (SR [20]): 0.263 µM | TGI (SW-620 [21]): 100 µM | GI50 (SK-MEL-5 [22]): 0.013 µM | TGI (SK-MEL-5 [23]): 2.25 µM | CC50 [24]: > 100 µM | GI50 (T47D [25]): 0.0256 µM | LC50 (T47D [26]): > 100 µM | TGI (T47D [27]): < 10 µM | GI50 (UACC-62 [28]): 0.0753 µM | LC50 (UACC-62 [29]): > 100 µM | TGI (UACC-62 [30]): 21.8 µM | pIC50 (HL-60): 6.62 | LC50 (SK-MEL-5 [31]): > 100 µM | GI50 (RPMI-8226 [32]): < 0.01 µM | GI50 (K562): < 0.01 µM | GI50 (MCF7 [33]): 0.106 µM
